Calls of active or inactive are those of the source. The rule behind the calls is not given here. Residues, ends and D or L forms follow the SMILES beside them.
Legend:
Danio rerio [1] = species on record: Danio rerio; assay: Protection of neurodegeneration in zebrafish Huntington's disease model expressing EGFP-tagged huntingtin exon with EGFP-HDQ71 in rod photoreceptor assessed as induction of rhodopsin expression at 1 uM; assay type: functional, organism-based
Method in brief: (§1)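 Zebrafish larvae dark-reared 3–9 d.p.f. with drug in E3, refreshed daily, then lysed in RIPA/DTT. Western blot with anti-rhodopsin (Zpr3, 1:1000), anti-Zpr1 and anti-EGFP antibodies; ECL detection.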

SK-N-MC [2] = assay: Cytotoxicity against human SK-N-MC cells expressing EGFP-HDQ74 at 1 uM after 48 hrs; assay type: cell-based
COS-7 [3] = assay: Induction of autophagy in african green monkey COS7 cells expressing PLC-epsilon assessed as calpain activation at 2.5 uM after 30 mins by immunoblotting analysis; assay type: functional, cell-based; conditions: Chlorocebus aethiops
Method in brief: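 Calpain activation in COS-7 after 30 min exposure, alongside 2.5 μM thapsigargin where applied; immunoblot of the active calpain small subunit.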

SK-N-SH (Homo sapiens) [4] = assay: Induction of autophagy in human SK-N-SH cells expressing EGFP-HDQ74 assessed as reduction in EGFP-HDQ74 aggregation at 1 uM after 48 hrs by densitometric analysis
SK-N-MC [5] = assay: Induction of autophagy in Atg positive human SK-N-MC cells expressing EGFP-HDQ74 at 1 uM after 48 hrs; assay type: functional, cell-based
Danio rerio [6] = species on record: Danio rerio; assay: Protection of neurodegeneration in zebrafish Huntington's disease model expressing EGFP-tagged huntingtin exon with EGFP-HDQ71 in rod photoreceptor assessed as induction of rhodopsin expression at 3 uM; assay type: functional, organism-based; method in brief: as §1
SK-N-SH [7] = assay: Induction of autophagy in human SK-N-SH cells assessed as inhibition of Bay K8644-induced calpain activation; assay type: functional, cell-based
Method in brief: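 SK-N-SH cells pretreated 15 min, then given 1 μM (±)-Bay K8644 for 4 h. The active calpain small subunit was detected by immunoblot.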

Mus musculus = species on record: Mus musculus; assay: Induction of autophagy in Atg deficient mouse […] expressing EGFP-HDQ74 at 1 uM after 48 hrs; assay type: functional
COS-7 [8] = assay: Induction of autophagy in african green monkey COS7 cells expressing EGFP-HDQ74/rheb assessed as reduction in EGFP-HDQ74 aggregation at 0.2 uM after 2 hrs; assay type: functional, cell-based; conditions: Chlorocebus aethiops
COS-7 [9] = assay: Induction of autophagy in african green monkey COS7 cells expressing EGFP-LC3 assessed as increase in EGFP-LC3 vesicle at 0.2 uM after 2 hrs; assay type: functional, cell-based; conditions: Chlorocebus aethiops
Method in brief: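 COS-7 transfected 4 h with EGFP-LC3, then exposed 2 h together with 2.5 μM thapsigargin. Each EGFP-positive cell was scored positive if it had >5 EGFP-LC3 vesicles. Blinded fluorescence microscopy; triplicate, at least twice.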

Danio rerio [10] = species on record: Danio rerio; assay: Protection of neurodegeneration in zebrafish Huntington's disease model expressing EGFP-tagged huntingtin exon with EGFP-HDQ71 in rod photoreceptor assessed as decrease in […] aggregation at 3 uM; assay type: functional, organism-based
Method in brief: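 Transgenic zebrafish larvae raised in PTU to 3 d.p.f., then dark-reared 3–9 d.p.f. with drug in E3 medium (pH 7.2), refreshed daily. Fixed fish were cryosectioned at 12 μm and aggregates counted over 96 μm of the central eye. Means from 10 fish per group; ANOVA with Dunnett's test.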

Danio rerio [11] = species on record: Danio rerio; assay: Protection of neurodegeneration in zebrafish Huntington's disease model expressing EGFP-tagged huntingtin exon with EGFP-HDQ71 in rod photoreceptor assessed as loss of rhodopsin expression at 3 uM
SK-N-SH (Homo sapiens) [12] = assay: Induction of autophagy in human SK-N-SH cells assessed as increase in LC3-2 level at 0.33 uM after 24 hrs by immunoblotting analysis
SK-N-SH [13] = assay: Induction of autophagy in human SK-N-SH cells expressing EGFP-HDQ74 assessed as inhibition of Bay K8644-induced EGFP-HDQ74 aggregation at 1 uM after 48 hrs; assay type: functional, cell-based
Method in brief: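 SK-N-SH cells transfected with EGFP-HDQ74 (LipofectAMINE PLUS, 4 h), then exposed alongside 1 μM (±)-Bay K8644. Proportion of EGFP-positive cells with aggregates scored at 48 h post-transfection by a blinded observer.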

Danio rerio [14] = species on record: Danio rerio; assay: Protection of neurodegeneration in zebrafish Huntington's disease model expressing EGFP-tagged huntingtin exon with EGFP-HDQ71 in rod photoreceptor assessed as decrease in […] aggregation at 3 uM
SK-N-SH [15] = assay: Induction of autophagy in human SK-N-SH cells expressing EGFP-HDQ74/m-calpain assessed as inhibition of EGFP-HDQ74 aggregation at 1 uM after 48 hrs; assay type: functional, cell-based
Drosophila [16] = assay: Protection of neurodegeneration in Drosophila Huntington's disease model assessed as induction autophagy at 1.25 mM; assay type: functional, organism-based
Method in brief: (§2)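 Progeny reared on instant food with drug (from 0.5 M DMSO stock) or DMSO, at 25°C, 70% humidity, 12 h light/dark. Photoreceptors scored by pseudopupil technique 2 days after eclosion; paired t-test on experiment averages.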

Drosophila [17] = assay: Protection of neurodegeneration in Drosophila Huntington's disease model assessed as induction autophagy at 2.5 mM; assay type: functional, organism-based; method in brief: as §2
COS-7 [18] = assay: Induction of autophagy in african green monkey COS7 cells assessed as increase in autophagosome at 50 uM after 24 hrs by electron microscopy; assay type: functional, cell-based; conditions: Chlorocebus aethiops
Method in brief: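 COS-7 cells exposed 24 h, fixed, and examined by electron microscopy. Early and late autophagosome-like structures were counted per 50 cell profiles. Student's t-test; error bars are standard error of the mean.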

PC-12 [19] = assay: Induction of autophagy in differentiated rat stable inducible PC12 cells expressing A53T alpha-synuclein assessed as A53T alpha-synuclein clearance at 10 uM after 96 hrs by calpain activation assay; assay type: functional, cell-based
COS-7 [20] = assay: Induction of autophagy in african green monkey COS7 cells expressing EGFP-LC3 assessed as increase in EGFP-LC3 vesicle at 50 uM after 24 hrs; assay type: functional, cell-based; conditions: Chlorocebus aethiops
PC-12 [21] = assay: Induction of autophagy in undifferentiated rat stable inducible PC12 cells expressing A53T alpha-synuclein assessed as A53T alpha-synuclein clearance at 10 uM after 96 hrs by calpain activation assay; assay type: functional, cell-based
PC-12 [22] = assay: Induction of autophagy in differentiated rat stable inducible PC12 cells expressing EGFP-HDQ74 assessed as EGFP-HDQ74 clearance at 10 uM after 96 hrs by calpain activation assay; assay type: functional, cell-based
COS-7 [23] = assay: Induction of autophagy in african green monkey COS7 cells expressing EGFP-HDQ74/rheb assessed as reduction in EGFP-HDQ74 aggregation at 50 uM after 48 hrs; assay type: functional, cell-based; conditions: Chlorocebus aethiops
PC-12 [24] = assay: Induction of autophagy in undifferentiated rat stable inducible PC12 cells expressing EGFP-HDQ74 assessed as EGFP-HDQ74 clearance at 10 uM after 96 hrs by calpain activation assay; assay type: functional, cell-based
COS-7 [25] = assay: Induction of autophagy in african green monkey COS7 cells expressing EGFP-HDQ74 assessed as inhibition of PLC-epsilon overexpression-induced EGFP-HDQ74 aggregation at 50 uM after 48 hrs; assay type: functional, cell-based; conditions: Chlorocebus aethiops
HeLa = assay: Induction of autophagy in human HeLa cells expressing EGFP-LC3 assessed as increase in LC3-2 level at 50 uM in presence of 400 nM bafilomycin A1; assay type: functional, cell-based
COS-7 [26] = assay: Induction of autophagy in african green monkey COS7 cells assessed as increase in LC3-2 vesicle at 50 uM after 24 hrs by immunofluorescence assay; assay type: functional, cell-based; conditions: Chlorocebus aethiops
Method in brief: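 Fixed COS-7 cells, after 24 h exposure, immunostained for LC3 with an anti-LC3 primary and Alexa-conjugated secondary; confocal imaging of LC3-positive vesicles.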

Danio rerio [27] = species on record: Danio rerio; assay: Protection of neurodegeneration in zebrafish Huntington's disease model expressing EGFP-tagged huntingtin exon with EGFP-HDQ71 in rod photoreceptor assessed as decrease in […] aggregation at 100 uM; assay type: functional, organism-based
Method in brief: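 Transgenic zebrafish embryos kept in 0.1 mM PTU from 1 to 3 d.p.f. and screened by EGFP, then dark-reared 3–9 d.p.f. in compound in E3 medium (pH 7.2), refreshed daily. Fixed in 4% PFA, cryosectioned at 12 μm; aggregates counted over 96 μm of central eye. Mean of 10 fish; ANOVA with Dunnett test.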

Danio rerio [28] = species on record: Danio rerio; assay: Protection of neurodegeneration in zebrafish Huntington's disease model expressing EGFP-tagged huntingtin exon with EGFP-HDQ71 in rod photoreceptor assessed as induction of rhodopsin expression at 100 uM; assay type: functional, organism-based
Method in brief: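 Zebrafish larvae dosed 3–9 d.p.f. in E3 medium (daily refresh, dark-reared), lysed in 80% RIPA/100 mM DTT with protease inhibitor for 1 h on ice. Proteins run on 10% SDS-PAGE and blotted with anti-rhodopsin (Zpr3, 1:1000), anti-Zpr1 and anti-EGFP; ECL detection.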

COS-7 [29] = assay: Induction of autophagy in african green monkey COS7 cells expressing EGFP-HDQ74/m-calpain assessed as decrease in EGFP-HDQ74 aggregation at 500 uM after 48 hrs; assay type: functional, cell-based; conditions: Chlorocebus aethiops
PC-12 [30] = assay: Induction of autophagy in rat stable inducible PC12 cells expressing A53T alpha-synuclein assessed as A53T alpha-synuclein clearance at 500 uM after 24 hrs by densitometric analysis; assay type: functional, cell-based
Method in brief: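 Inducible PC12 A53T α-synuclein (HA) cells induced with 1 μg/ml doxycycline for 48 h. Doxycycline then removed for 24 h with compound or DMSO. Remaining protein measured by anti-HA immunoblot, densitometry relative to actin.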

PC-12 [31] = assay: Induction of autophagy in rat stable inducible PC12 cells assessed as increase in LC3-2 level at 500 uM after 24 hrs by immunoblotting analysis; assay type: functional, cell-based
Method in brief: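 Stable inducible PC12 cells exposed 24 h; endogenous LC3-II measured by anti-LC3 immunoblotting, with densitometry relative to actin.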

PC-12 [32] = assay: Induction of autophagy in rat stable inducible PC12 cells expressing A53T alpha-synuclein assessed as inhibition of PACAP-retarded A53T alpha-synuclein clearance at 500 uM after 24 hrs by densitometric analysis; assay type: functional, cell-based
Method in brief: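 Inducible PC12 A53T α-synuclein line (doxycycline 1 μg/ml 48 h, then 24 h off-induction) treated 24 h with 100 nM PACAP with or without compound. Clearance measured by anti-HA immunoblot, densitometry relative to actin.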

SK-N-SH [33] = assay: Induction of autophagy in human SK-N-SH cells expressing EGFP-HDQ74 assessed as reduction in EGFP-HDQ74 aggregation at 500 uM after 48 hrs by densitometric analysis; assay type: functional, cell-based

For `COC(=O)C1=C(C)NC(C)=C([N+](=O)[O-])C1c1ccccc1C(F)(F)F` (racemic), the Activity (Danio rerio [1]) was “Active”, the Activity (SK-N-MC [2]) was “Toxic” and the Activity (COS-7 [3]) was “Active”. For the same compound, the Activity (SK-N-SH (Homo sapiens) [4]) was “inactive”, the Activity (SK-N-MC [5]) was “Active” and the Activity (Danio rerio [6]) was “inactive”. The inhibition (SK-N-SH [7]) was “Dose-dependent effect” and the Activity (Mus musculus) was “inactive”.

With `CO[C@H]1C[C@@H]2CC[C@@H](C)[C@@](O)(O2)C(=O)C(=O)N2CCCC[C@H]2C(=O)O[C@H]([C@H](C)C[C@@H]2CC[C@@H](O)[C@H](OC)C2)CC(=O)[C@H](C)/C=C(\C)[C@@H](O)[C@@H](OC)C(=O)[C@H](C)C[C@H](C)/C=C/C=C/C=C/1C` the Activity (COS-7 [8]) was “Active” and the Activity (COS-7 [9]) was “Active”.

`COc1ccc(CCN(C)CCCC(C#N)(c2ccc(OC)c(OC)c2)C(C)C)cc1OC` (stereo not given) was tested, and the Activity (Danio rerio [10]) was “Active”, the Activity (Danio rerio [11]) was “inactive” and the Activity (SK-N-SH (Homo sapiens) [4]) was “Active”. The Activity (SK-N-MC [5]) was “Active”, the Activity (Danio rerio [6]) was “Active” and the Activity (SK-N-SH (Homo sapiens) [12]) was “Active”. For the same compound, the Activity (SK-N-SH [13]) was “Active”, the Activity (Danio rerio [14]) was “Active” and the Activity (SK-N-SH [15]) was “inactive”. For the same compound, the Activity (Drosophila [16]) was “Active”, the Activity (Drosophila [17]) was “Active” and the Activity (Mus musculus) was “inactive”.

In the case of `CCCC[C@@H](C=O)NC(=O)[C@H](CC(C)C)NC(=O)OCc1ccccc1`, the Activity (COS-7 [18]) is reported as “Active”, the Activity (PC-12 [19]) is reported as “Active” and the Activity (COS-7 [20]) is reported as “Active”. For the same compound, the Activity (PC-12 [21]) was “Active”, the Activity (PC-12 [22]) was “Active” and the Activity (COS-7 [23]) was “Active”. For the same compound, the Activity (PC-12 [24]) was “Active”, the Activity (COS-7 [25]) was “Active” and the Activity (HeLa) was “Active”.

`CSCC[C@@H](C=O)NC(=O)[C@H](CC(C)C)NC(=O)[C@H](CC(C)C)NC(C)=O` (Ac-Leu-Leu-Met-aldehyde) was tested, and the Activity (COS-7 [26]) was “Active” and the Activity (HeLa) was “Active”.

In the case of `C[C@H]1O[C@@H](n2cnc3c(N)ncnc32)C[C@@H]1O`, the Activity (Danio rerio [27]) is reported as “Active”, the Activity (Danio rerio [28]) is reported as “Active” and the Activity (COS-7 [29]) is reported as “Active”. The Activity (PC-12 [30]) was “Active”, the Activity (PC-12 [31]) was “Active” and the Activity (PC-12 [32]) was “Active”. For the same compound, the Activity (SK-N-SH [33]) was “Active”.
